Structures can show the parent of a compound that is named as a salt.
How the values were obtained:
Type in all cases: functional, organism-based
Plasmodium falciparum [1] = assay: Growth inhibition after 72 hrs of Plasmodium falciparum D6 by SYBR green I assay; conditions: D6, 72 h
In short: (§1)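 Cultures were set up as for the ELISA arm: 0.5% parasitemia, 2% hematocrit, 72 h at 37°C, 5% O2/5% CO2/90% N2, twofold drug dilutions in duplicate. Plates were frozen at −80°C and thawed 2 h. 100 μl culture was mixed with an equal volume of SYBR green I in lysis buffer (Tris 20 mM pH 7.5, EDTA, saponin, Triton X-100), then held 1 h at RT. Fluorescence was read at 485/535 nm, with an uninfected-RBC background control. IC50/IC90 were derived by nonlinear fitting.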

Plasmodium falciparum [2] = assay: Growth inhibition after 72 hrs of Plasmodium falciparum 3D7 by SYBR green assay; conditions: 3D7, 72 h; in short: as §1
Plasmodium falciparum [3] = assay: Growth inhibition after 72 hrs of Plasmodium falciparum W2 by SYBR green I assay; conditions: W2, 72 h; in short: as §1
Plasmodium falciparum [4] = assay: Growth inhibition after 72 hrs of Plasmodium falciparum 3D7 by HRPII ELISA; conditions: 3D7, 72 h
In short: (§2)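 Ring-stage cultures (≥70% rings) diluted to 0.5% parasitemia, 2% hematocrit, in RPMI with Albumax I or 10% human serum. Incubated 72 h at 37°C under 5% O2/5% CO2/90% N2 in plates predosed in duplicate with twofold dilutions (chloroquine 3.8–242 nM, quinine 10.8–346 nM, mefloquine 1.1–37.7 nM). Plates were then frozen and thawed. Lysate was assayed by HRPII capture ELISA (IgM capture, HRP detector), A450. IC50/IC90 were derived by nonlinear fitting.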

Plasmodium falciparum [5] = assay: Growth inhibition after 72 hrs of Plasmodium falciparum W2 by HRPII ELISA; conditions: W2, 72 h; in short: as §2
Plasmodium falciparum [6] = assay: Growth inhibition after 72 hrs of Plasmodium falciparum D6 by HRPII ELISA; conditions: D6, 72 h; in short: as §2

SMILES	IC50 (Plasmodium falciparum [1]) [nM]	IC90 (Plasmodium falciparum [1]) [nM]	IC50 (Plasmodium falciparum [2]) [nM]	IC90 (Plasmodium falciparum [2]) [nM]	IC50 (Plasmodium falciparum [3]) [nM]	IC90 (Plasmodium falciparum [3]; read-out: IC90) [nM]	IC50 (Plasmodium falciparum [4]) [nM]	IC90 (Plasmodium falciparum [4]) [nM]	IC50 (Plasmodium falciparum [5]) [nM]	IC90 (Plasmodium falciparum [5]) [nM]	IC50 (Plasmodium falciparum [6]) [nM]	IC90 (Plasmodium falciparum [6]) [nM]	IC90 (Plasmodium falciparum [3]) [nM]
C=CC1CN2CC[C@H]1C[C@H]2[C@H](O)c1ccnc2ccc(OC)cc12 (single isomer, unassigned) [QUININE HYDROCHLORIDE]	6.6	12.4	6.9	63.7	22.2	116	5.9	42.6	15.1	128	6.7	13.2	–
O[C@@H](c1cc(C(F)(F)F)nc2c(C(F)(F)F)cccc12)[C@H]1CCCCN1 [MEFLOQUINE HYDROCHLORIDE]	6.4	23.3	9.4	29.8	–	12.2	8.4	25.6	1.9	8	–	–	–
CCN(CC)CCCC(C)Nc1ccnc2cc(Cl)ccc12 (configuration not stated) [CHLOROQUINE PHOSPHATE]	–	16.1	–	26.4	–	–	–	33.2	–	129	–	15.8	125

Source: ChEMBL document CHEMBL1146201, “Comparison of a SYBR green I-based assay with a histidine-rich protein II enzyme-linked immunosorbent assay for in vitro antimalarial drug efficacy testing and application to clinical isolates” (Antimicrob Agents Chemother, 2007)
